Series [1] is described as follows: Drug level in phosphate buffer treated with (Z)-3,3-dimethyl-1-(5-(4-(methylamino)benzoyloxy)-2,4-dinitrophenoxy)triaz-1-ene 2-oxide at 1 uM at pH 7.4 at 37 degC after 1 to 30 mins by LC/MS-MS analysis. Type of series: physicochemical. To be noted: pH 7.4, 1 µM.
For series [2], the target named is T1, Glutathione S-transferase P (Homo sapiens, UniProt P09211). The series is described as follows: Drug level in phosphate buffer assessed as GSTP1 (unknown origin)-mediated compound formation treated with (Z)-1-(4-cyano-5-(4-(methylamino)benzoyloxy)-2-nitrophenoxy)-3,3-dimethyltriaz-1-ene 2-oxide at 1 uM at pH 7.4 at 37 degC after 1 to 30 mins by LC-MS/MS analysis in presence of GSH. Type of series: ADME. To be noted: pH 7.4, 1 µM. The method, boiled down:
(§1)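 Test compound at 1 µM reacted with 4 mM GSH containing 4 nM GSTP1 in 0.1 M phosphate, pH 7.4, at 37 °C. Products identified by LC–MS traces taken at 60 s and 30 min.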

Series [3] deals with HL-60. The series is described as follows: Cytotoxicity against human HL60 cells assessed as growth inhibition after 72 hrs by MTT assay. Type of series: functional, cell-based. The following applies: HL-60, 72 h. The gist of the method: (§2)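 HL-60 and U937 cells from ATCC, grown per supplier protocol, seeded and exposed to increasing concentrations for 72 h. Viability was read with a Promega assay run per the manufacturer's protocol. Six repeats per concentration, three independent experiments. IC50 derived by curve fitting.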

Series [4] relates to HL-60. The series can be described thus: Induction of SAPK/JNK phosphorylation in human HL-60 cells at 5 to 20 uM after 24 hrs by Western blot analysis.
Series [5] relates to HL-60. The series can be described thus: Induction of apoptosis in human HL60 cells assessed as cleavage of PARP at >10 uM after 24 hrs by Western blot analysis. It is filed as functional, cell-based.
In series [6] the target is T1, Glutathione S-transferase P. The series can be described thus: Drug metabolism in phosphate buffer assessed as formation of GSTP1 (unknown origin)-mediated (Z)-1-(5-((R)-2-((S)-4-amino-4-carboxybutanamido)-3-(carboxymethylamino)-3-oxopropylthio)-2-cyano-4-nitrophenoxy)-3,3-dimethyltriaz-1-ene 2-oxide at 1 uM at pH 7.4 at 37 degC after 5 to 30 mins by LC-MS/MS analysis in presence of GSH. Type of series: ADME. The following applies: pH 7.4, 1 µM. The gist of the method: as §1

Series [7] has as its system HL-60. The series can be described thus: Induction of apoptosis in human HL60 cells assessed as activation of caspase 7 at >10 uM after 24 hrs by Western blot analysis. It is filed as functional, cell-based.
Series [8] deals with HL-60. The series is described as follows: Induction of apoptosis in human HL60 cells assessed as activation of caspase 8 at >10 uM after 24 hrs by Western blot analysis. It is filed as functional, cell-based.
The nature of series [9]: Stability of the compound in phosphate buffer assessed as first-order initial rate constant for hydrolysis at pH 7.4 at 25 degC by HPLC trapping method. Type of series: physicochemical.
The target in series [10] is T2, Glutathione S-transferase A1 (Homo sapiens, UniProt P08263).
T2 sequence (P08263 whole entry): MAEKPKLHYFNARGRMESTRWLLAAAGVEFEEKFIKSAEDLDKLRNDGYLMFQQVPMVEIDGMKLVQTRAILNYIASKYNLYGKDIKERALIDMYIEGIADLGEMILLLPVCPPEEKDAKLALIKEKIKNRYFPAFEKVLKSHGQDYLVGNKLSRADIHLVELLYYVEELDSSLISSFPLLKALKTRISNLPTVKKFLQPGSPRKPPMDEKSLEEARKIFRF
The series can be described thus: Drug metabolism in phosphate buffer assessed as ratio of GSTA1 (unknown origin)-mediated (S)-2-amino-5-((R)-1-(carboxymethylamino)-3-(2-cyano-5-hydroxy-4-nitrophenylthio)-1-oxopropan-2-ylamino)-5-oxopentanoic acid formation from nitric oxide release pathway to GSTA1 (unknown origin)-mediated (Z)-1-(2-cyano-5-hydroxy-4-nitrophenoxy)-3,3-dimethyltriaz-1-ene 2-oxide formation from nitric oxide retained pathway at 1 uM at pH 7.4 at 37 degC after 30 mins by LC-MS/MS analysis in presence of GSH. Type of series: ADME. To be noted: pH 7.4, 0.5 h. The method, boiled down: (§3)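 Products analysed by LC–MS. The ratio is the NO-release-pathway product over the NO-retained-pathway phenolic product.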

Another series relates to U-937. The series is described as follows: Cytotoxicity against human U937 cells assessed as growth inhibition after 72 hrs by MTT assay. It is filed as functional, cell-based. The following applies: U-937, 72 h. The gist of the method: as §2
Series [11] can be described thus: Stability of the compound in phosphate buffer assessed as first-order initial rate constant for hydrolysis at pH 7.4 at 37 degC by HPLC trapping method. It is filed as physicochemical.
Series [12] is described as follows: Stability of the compound in phosphate buffer assessed as pseudo-first order rate constant at pH 7.4 at 37 degC by HPLC trapping method in presence of GSH. It is filed as physicochemical.
The target of series [13] is T1, Glutathione S-transferase P. The series is described as follows: Prodrug conversion in phosphate buffer assessed as GSTP1 (unknown origin)-mediated nitric oxide release at 1 uM at pH 7.4 at 37 degC after 1 to 30 mins by LC/MS-MS analysis. The following applies: pH 7.4, 1 µM. Type of series: ADME. The method, boiled down:
as §1

Series [14] can be described thus: Drug level in phosphate buffer treated with (Z)-3,3-dimethyl-1-(5-(4-(methylamino)benzoyloxy)-2,4-dinitrophenoxy)triaz-1-ene 2-oxide at 1 uM at pH 7.4 at 37 degC by HPLC trapping method in presence of GSH. It is filed as physicochemical. The following applies: pH 7.4, 1 µM.
For series [15], the target named is T2, Glutathione S-transferase A1. The series can be described thus: Drug level in phosphate buffer assessed as GSTA1 (unknown origin)-mediated compound formation from nitric oxide retained pathway treated with (Z)-3,3-dimethyl-1-(5-(4-(methylamino)benzoyloxy)-2,4-dinitrophenoxy)triaz-1-ene 2-oxide at 1 uM at pH 7.4 at 37 degC after 30 mins by LC-MS/MS analysis in presence of GSH. It is filed as ADME. The following applies: pH 7.4, 0.5 h. The method, boiled down: as §3

Series [16] in a line: Drug level in phosphate buffer treated with (Z)-3,3-dimethyl-1-(5-(4-(methylamino)benzoyloxy)-2,4-dinitrophenoxy)triaz-1-ene 2-oxide at 1 uM at pH 7.4 at 37 degC by HPLC trapping method. Type of series: physicochemical. The following applies: pH 7.4, 1 µM.
Series [17] is described as follows: Drug level in phosphate buffer treated with (Z)-1-(4-cyano-5-(4-(methylamino)benzoyloxy)-2-nitrophenoxy)-3,3-dimethyltriaz-1-ene 2-oxide at 1 uM at pH 7.4 at 37 degC measured for 30 mins by LC-MS/MS analysis in presence of GSH. Type of series: physicochemical. To be noted: pH 7.4, 0.5 h.
Series [18] in a line: Drug level in phosphate buffer treated with (Z)-1-(2-cyano-5-(4-(methylamino)benzoyloxy)-4-nitrophenoxy)-3,3-dimethyltriaz-1-ene 2-oxide at 1 uM at pH 7.4 at 37 degC after 30 secs by LC-MS analysis in presence of GSH. It is filed as physicochemical. To be noted: pH 7.4, 0.5 min.
Series [19] is described as follows: Drug level in phosphate buffer treated with (Z)-1-(4-cyano-5-(4-(methylamino)benzoyloxy)-2-nitrophenoxy)-3,3-dimethyltriaz-1-ene 2-oxide at 1 uM at pH 7.4 at 37 degC after 30 secs by LC-MS analysis in presence of GSH. Type of series: physicochemical. To be noted: pH 7.4, 0.5 min.
Series [20] deals with T2, Glutathione S-transferase A1. The series is described as follows: Drug level in phosphate buffer assessed as GSTA1 (unknown origin)-mediated compound formation from nitric oxide release pathway treated with (Z)-1-(2-cyano-5-(4-(methylamino)benzoyloxy)-4-nitrophenoxy)-3,3-dimethyltriaz-1-ene 2-oxide at 1 uM at pH 7.4 at 37 degC after 30 mins by LC-MS/MS analysis in presence of GSH. It is filed as ADME. The following applies: pH 7.4, 0.5 h. The gist of the method: as §3

Activity calls are given as the source filed them. The rule behind the calls is not given here.

T1 sequence (P09211 whole entry): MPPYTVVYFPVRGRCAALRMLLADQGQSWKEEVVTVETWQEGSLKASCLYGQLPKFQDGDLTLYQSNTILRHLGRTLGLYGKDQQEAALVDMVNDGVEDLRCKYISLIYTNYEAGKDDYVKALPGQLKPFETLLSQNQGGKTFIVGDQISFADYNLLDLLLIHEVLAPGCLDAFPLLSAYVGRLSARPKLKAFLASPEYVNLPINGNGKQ

For the compound `N[C@@H](CCC(=O)N[C@@H](CSc1cc(SC[C@H](NC(=O)CC[C@H](N)C(=O)O)C(=O)NCC(=O)O)c([N+](=O)[O-])cc1[N+](=O)[O-])C(=O)NCC(=O)O)C(=O)O`, the Drug metabolism entry in series [1] is recorded as “metabolite_detected”.

As to `CNc1ccc(C(=O)Oc2cc(SC[C@H](NC(=O)CC[C@H](N)C(=O)O)C(=O)NCC(=O)O)c([N+](=O)[O-])cc2C#N)cc1`, in [2], the Drug metabolism result was “metabolite_detected”.

`CNc1ccc(C(=O)Oc2cc(O/N=[N+](\[O-])N(C)C)c(C#N)cc2[N+](=O)[O-])cc1`: the half-inhibitory concentration (IC50) was found to be 20 µM in the series on HL-60 [3] and 15 µM with U-937. Further, the outcome with HL-60 [4], in the series with HL-60 [5], in the series on HL-60 [7] and in the series on HL-60 [8] was Active. In addition, the Drug metabolism entry in [6] and in [13] was “metabolite_detected” each time. Also, the K in series [9] was 3.3 ×10⁻⁵ /s; in series [11], 2.1 ×10⁻⁴ /s; in series [12], 2.1 ×10⁻³ /s. For the same compound, in [10], the Ratio came out at 1.

As for `CN(C)/[N+]([O-])=N/Oc1cc(SC[C@H](NC(=O)CC[C@H](N)C(=O)O)C(=O)NCC(=O)O)c([N+](=O)[O-])cc1[N+](=O)[O-]`, the Drug metabolism entry in series [14] is recorded as “metabolite_detected”.

As for `CN(C)/[N+]([O-])=N\Oc1cc(O)c([N+](=O)[O-])cc1[N+](=O)[O-]`, the Drug metabolism result in series [15], in series [14], in [1] and in [16] was “metabolite_detected” throughout.

On to `CNc1ccc(C(=O)SC[C@H](NC(=O)CC[C@H](N)C(=O)O)C(=O)NCC(=O)O)cc1`, for which the Drug metabolism entry in series [17], in series [18], in [1] and in series [19] was “metabolite_detected” each time.

With `N#Cc1cc([N+](=O)[O-])c(O)cc1SC[C@H](NC(=O)CC[C@H](N)C(=O)O)C(=O)NCC(=O)O`, the Drug metabolism result in [20] is listed as “metabolite_detected”.

These data come from ChEMBL document CHEMBL3593239, “PABA/NO lead optimization: Improved targeting of cytotoxicity to glutathione S-transferase P1-overexpressing cancer cells” (Bioorg Med Chem, 2015).
